Data on five compounds can be found in ChEMBL document CHEMBL4118124, “Quinone skeleton as a new class of irreversible inhibitors against Staphylococcus aureus sortase A” (Bioorg Med Chem Lett, 2018).

Activity calls are given as the source filed them. No cut-off for these calls is given here.

As a reminder, the IC50 is the concentration that inhibits the measured activity by half.

The target in data set [1] is T1, Sortase A (Staphylococcus aureus) (UniProt Q9S446).
T1 sequence (whole entry): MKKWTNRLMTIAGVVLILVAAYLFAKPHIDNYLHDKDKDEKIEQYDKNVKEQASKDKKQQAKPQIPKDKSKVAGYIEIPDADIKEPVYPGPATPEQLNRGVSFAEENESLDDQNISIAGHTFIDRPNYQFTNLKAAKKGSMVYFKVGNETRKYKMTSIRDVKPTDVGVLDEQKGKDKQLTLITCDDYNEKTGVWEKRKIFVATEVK
Description: (§1) Inhibition of Staphylococcus aureus SrtA deltaN24 mutant assessed as decrease in transpeptidation of IsdA (64 to 323 residues) incubated for 1.25 hrs in presence of NH2-Gly3 nucleophile by SDS-PAGE method. The method, boiled down:
(§2)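 Affinity-purified IsdA64–323, a natural SrtA substrate, incubated with purified SrtA ΔN24 and NH2-Gly3 nucleophile, with or without compound. Sorting-signal cleavage giving the transpeptidation product resolved by SDS-PAGE; inhibition seen as partial or complete loss of product.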

The target in data set [2] is T2, Sortase A (Staphylococcus aureus, UniProt Q9S446). Description: Inhibition of Staphylococcus aureus SrtA deltaN24 mutant transpeptidation activity using abz-LPATG-dnp as substrate preincubated for 10 mins followed by substrate addition measured every 2 mins for 20 mins by FRET assay.
Data set [3] addresses T2, Sortase A. Described as §1. The essentials:
as §2

Data set [4] deals with T1, Sortase A (Staphylococcus aureus). Description: Irreversible binding affinity to Staphylococcus aureus SrtA deltaN24 mutant at Cys184 at 10 fold IC50 preincubated with compound for 1 hr followed by protein dilution by ESI-LC-MS/MS method.
For data set [5] the target is unchanged. Description: Inhibition of Staphylococcus aureus Newman SrtA assessed as decrease in SpA display by FITC-IgG-based fluorescence assay. The conditions noted are these: Staphylococcus aureus subsp. aureus str. Newman.
The test system of data set [6] is Staphylococcus aureus. Description: Growth inhibition of Staphylococcus aureus Newman at 150 uM incubated for 12 hrs measured every hour by spectrophotometry. In kind it is organism-based. The conditions noted are these: in vivo.
The target of data set [7] is T1, Sortase A (Staphylococcus aureus). Description: Binding affinity to Staphylococcus aureus 15N-labelled SrtA deltaN59 mutant at 1:0 and 1:1 molar ratio of protein and compound by 2D 1H-15N HSQC spectra method.
Data set [8] relates to Staphylococcus aureus. Description: Antibiofilm activity against Staphylococcus aureus Newman assessed as inhibition of biofilm biomass after 18 hrs by crystal violet staining-based assay. It is filed as functional, organism-based.
Data set [9] concerns the target T1, Sortase A (Staphylococcus aureus). Description: Irreversible inhibition of Staphylococcus aureus SrtA deltaN24 mutant transpeptidation activity using abz-LPATG-dnp as substrate assessed as ratio Kinact to Ki incubated for 5 to 25 mins by FRET assay.
Data set [10] shares this target. Description: (§3) Irreversible inhibition of Staphylococcus aureus SrtA deltaN24 mutant transpeptidation activity using abz-LPATG-dnp as substrate incubated for 5 to 25 mins by FRET assay.
The target of data set [11] is T2, Sortase A. Described as §3.
In data set [12] the target is T1, Sortase A (Staphylococcus aureus). Description: Irreversible binding affinity to Staphylococcus aureus SrtA deltaN24 mutant at 10 fold IC50 preincubated with compound for 1 hr followed by protein dilution by ESI-LC/MS method.
Data set [13] shares this target. Description: Inhibition of Staphylococcus aureus Newman SrtA assessed as decrease in SpA display by SDS/PAGE immunoblotting assay. The note with it: Staphylococcus aureus subsp. aureus str. Newman. In general terms: Immunoblotting shows a protein as a band on a membrane.
The target is the same in data set [14]. Description: Irreversible inhibition of Staphylococcus aureus SrtA deltaN24 mutant transpeptidation activity using […] as substrate assessed as remaining activity at 10 fold IC50 preincubated for 1 hr followed by protein dilution and subsequent substrate addition measured every 2 mins for 20 mins by FRET assay relative to control.
Data set [15] shares this target. Description: Binding affinity to Staphylococcus aureus 15N-labelled SrtA deltaN59 C184A mutant at 1:0, 1:1, 1:2, 1:5 and 1:10 molar ratio of protein and compound by 2D 1H-15N HSQC spectra method.
For data set [16], the system named is Staphylococcus aureus. Description: Growth inhibition of Staphylococcus aureus Newman at 50 uM measured every hour. It is filed as organism-based. The conditions noted are these: in vivo.

Turning to `CCCNC1=C(C)C(=O)c2c(/C=C/S(=O)(=O)c3ccccc3)cccc2C1=O`, the inhibition entry in data set [1] was “inactive”. The half-maximal inhibitory concentration (IC50) against Sortase A [2] is more than 50 µM.
Regarding `O=C1C[C@H]2O[C@H](CCc3ccccc3)C3=C(C(=O)C=CC3=O)[C@H]2O1`, the IC50 on Sortase A [3] worked out at 10 µM; on Sortase A [2], 6.2 µM. The outcome in data set [4], in data set [7] and in data set [12] was Active. Also, the inhibition result (in data set [5]; in the data set with Staphylococcus aureus [8]; in data set [13]) was “Dose-dependent effect” each time. In the data set with Staphylococcus aureus [6], the “growth inhibition (GI)” value is on record as “Non-Toxic”. Moreover, the Ratio in data set [9] worked out at 0.0109 µM⁻¹ min⁻¹. In [10], this compound came in with a Kinact of 0.0388 min⁻¹. The compound also yielded a Ki on Sortase A [11] of 3.57 µM. Besides, the Activity in data set [14] was less than 10%. The result in [15] was inactive.
Consider `O=C1C[C@H]2O[C@@H](CCc3ccccc3)C3=C(C(=O)C=CC3=O)[C@H]2O1`, for which the IC50 at Sortase A [3] worked out at 50 µM; against Sortase A [2], 19.4 µM. The inhibition result (in data set [5]; with Staphylococcus aureus [8]; in data set [13]) was “Dose-dependent effect” throughout. For the same compound, the “growth inhibition (GI)” value with Staphylococcus aureus [6] is “Non-Toxic”. Also, the Activity in [14] is less than 10%.
`CC(C)=CC[C@@H](O)C1=CC(=O)c2c(O)ccc(O)c2C1=O` [SHIKONIN]: the “growth inhibition (GI)” value in the data set on Staphylococcus aureus [16] is listed as “Toxic”. The figures for the IC50 on Sortase A [3] and against Sortase A [2] were 5 µM and 0.3 µM, respectively.
The corresponding values for `CC(C)=CC[C@H](O)C1=CC(=O)c2c(O)ccc(O)c2C1=O` [ALKANNIN] are “Toxic”, 5 µM and 0.36 µM.
